Measurements taken from ChEMBL document CHEMBL1139824, “Optimization of a pyrazoloquinolinone class of Chk1 kinase inhibitors” (Bioorg Med Chem Lett, 2007).

Experiments:
[1] = target: T1, Serine/threonine-protein kinase Chk1 (Homo sapiens, UniProt O14757); test: Inhibition of Chk1 by fluorescence assay
T1 sequence (O14757 whole entry): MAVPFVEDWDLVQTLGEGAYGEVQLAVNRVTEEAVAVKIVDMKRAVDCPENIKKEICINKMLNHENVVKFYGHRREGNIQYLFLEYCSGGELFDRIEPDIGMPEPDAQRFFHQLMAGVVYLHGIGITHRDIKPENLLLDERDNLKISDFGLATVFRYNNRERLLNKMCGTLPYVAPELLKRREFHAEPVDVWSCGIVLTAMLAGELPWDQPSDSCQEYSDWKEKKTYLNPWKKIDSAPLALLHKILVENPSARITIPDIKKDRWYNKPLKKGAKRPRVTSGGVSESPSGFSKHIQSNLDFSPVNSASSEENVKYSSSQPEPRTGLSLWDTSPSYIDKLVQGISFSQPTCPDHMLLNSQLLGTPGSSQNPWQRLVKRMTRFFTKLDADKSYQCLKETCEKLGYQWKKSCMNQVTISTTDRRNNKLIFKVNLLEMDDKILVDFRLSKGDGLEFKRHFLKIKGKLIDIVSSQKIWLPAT

NCI-H1299 = test: Inhibition of camptothecin-induced cell cycle arrest in NCI-H1299 cells after 8 hrs; type: functional, cell-based; conditions: Homo sapiens, NCI-H1299, 8 h
Summary of the method: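 NCI-H1299 lung carcinoma cells held 16 h in camptothecin to arrest, then exposed to inhibitor a further 8 h. Escape into mitosis scored by mitosis-specific nucleolin phosphorylation, quantified with an antibody-coated bead-based assay.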

Row | SMILES | IC50 [1] | EC50 (NCI-H1299)
1 | Cc1[nH]nc2c1c(=O)[nH]c1ccccc12 | 1.37 µM | –
2 | Cc1cccc2c1[nH]c(=O)c1c(C)[nH]nc12 | 1.49 µM | –
3 | Cc1[nH]nc2c1c(NCCN)nc1ccc(Cl)cc12 | 0.06 µM | –
4 | Cc1[nH]nc2c1c(=O)[nH]c1c(CCCN)c(C3CCCCC3)c(C3CCCCC3)cc12 | 0.29 µM | –
5 | Cc1[nH]nc2c1c(=O)[nH]c1cc(Cl)ccc12 | 1.98 µM | –
6 | Cc1[nH]nc2c1c(=O)[nH]c1cc3c(cc12)CCCC3 | 0.13 µM | 1.21 µM
7 | Cc1[nH]nc2c1c(=O)[nH]c1cccc(Cl)c12 | 28.9 µM | –
8 | Cc1ccc2[nH]c(=O)c3c(C)[nH]nc3c2c1 | 0.23 µM | –
9 | Cc1[nH]nc2c1c(NCCCN)nc1ccc(Cl)cc12 | 0.22 µM | –
10 | CC(=O)Nc1ccc2[nH]c(=O)c3c(C)[nH]nc3c2c1 | 7.08 µM | –
11 | Cc1[nH]nc2c1c(OCCN)nc1ccc(Cl)cc12 | 0.85 µM | –
12 | Cc1[nH]nc2c1c(=O)[nH]c1cccc(C)c12 | > 100 µM | –
13 | Cc1[nH]nc2c1c(OCCCN)nc1ccc(Cl)cc12 | 0.064 µM | 10.2 µM

Compounds with a lower IC50 [1], results first:

Row | IC50 [1] | EC50 (NCI-H1299) | SMILES
14 | 0.058 µM | – | Cc1[nH]nc2c1c(=O)[nH]c1c(/C=C/CN)c(C3CCCCC3)c(C3CCCCC3)cc12
15 | 0.02 µM | 1.01 µM | Cc1[nH]nc2c1c(=O)n(CCCCN)c1ccc(Cl)cc21
16 | 0.036 µM | 0.98 µM | Cc1[nH]nc2c1c(=O)n(CCN)c1ccc(Cl)cc21
17 | 0.0031 µM | 0.065 µM | Cc1[nH]nc2c1c(=O)n(C[C@H](F)CN)c1cc(C3CCCCC3)c(C3CCCCC3)cc21
18 | 0.0032 µM | 0.083 µM | Cc1[nH]nc2c1c(=O)n(C[C@@H](F)CN)c1cc(C3CCCCC3)c(C3CCCCC3)cc21
19 | 0.04 µM | 2.98 µM | Cc1[nH]nc2c1c(=O)[nH]c1ccc(Cl)cc12
20 | 0.01 µM | > 10 µM | CCn1c(=O)c2c(C)[nH]nc2c2cc3c(cc21)CN(S(=O)(=O)CCN)CC3
21 | 0.029 µM | 0.71 µM | Cc1[nH]nc2c1c(=O)[nH]c1cc3ccccc3cc12
22 | 0.0012 µM | 0.16 µM | Cc1[nH]nc2c1c(=O)n(CCCN)c1ccc(Cl)cc21
23 | 0.012 µM | > 10 µM | CCn1c(=O)c2c(C)[nH]nc2c2cc3c(cc21)CN(C(=O)NCCN)CC3
24 | 0.018 µM | > 10 µM | CCn1c(=O)c2c(C)[nH]nc2c2cc3c(cc21)CN(C(=O)CN)CC3
